According to ChEMBL document CHEMBL3603742, “Design, synthesis and cytotoxicity studies of dithiocarbamate ester derivatives of emetine in prostate cancer cell lines” (Bioorg Med Chem, 2015):
pIC50: −log10 of the molar value.

Key:
Assay type in all cases: functional, cell-based
[1] = test system: LNCaP; experiment: Cytotoxicity against human LNCAP cells after 3 days by MTT assay; details: 72 h
In short: (§1)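 Human prostate lines from ATCC were kept in log phase in RPMI with 10% FBS, 1% L-glutamine and 1% penicillin-streptomycin at 37 °C, 5% CO2. PC3 and DU145 were seeded at 2.5 X 10^3 cells/well and LNCaP at 6 X 10^3 cells/well, then left 24 h. Cells were exposed continuously to 0.01–10 μM (0.1% DMSO final; DMSO controls), with MTT viability read on days 3, 5 and 7.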

[2] = test system: PC-3; experiment: Cytotoxicity against human PC3 cells after 3 days by MTT assay; details: PC-3, 72 h; in short: as §1
[3] = test system: DU-145; experiment: Cytotoxicity against human DU145 cells after 3 days by MTT assay; details: DU-145, 72 h; in short: as §1
[4] = test system: LNCaP; experiment: Cytotoxicity against human LNCAP cells after 5 days by MTT assay; details: 120 h; in short: as §1
[5] = test system: PC-3; experiment: Cytotoxicity against human PC3 cells after 5 days by MTT assay; details: PC-3, 120 h; in short: as §1
[6] = test system: DU-145; experiment: Cytotoxicity against human DU145 cells after 5 days by MTT assay; details: DU-145, 120 h; in short: as §1
[7] = test system: DU-145; experiment: Cytotoxicity against human DU145 cells after 7 days by MTT assay; details: DU-145, 168 h; in short: as §1
[8] = test system: LNCaP; experiment: Cytotoxicity against human LNCAP cells after 7 days by MTT assay; details: 168 h; in short: as §1
[9] = test system: PC-3; experiment: Cytotoxicity against human PC3 cells after 7 days by MTT assay; details: PC-3, 168 h; in short: as §1

`CC[C@H]1CN2CCc3cc(OC)c(OC)cc3[C@@H]2C[C@@H]1C[C@@H]1c2cc(OC)c(OC)cc2CCN1C(=S)S` showed a pIC50 [1] of 6.25, a pIC50 [2] of 6.35 and a pIC50 [3] of 6.42. For the same compound, the pIC50 [4] was 7.06, the pIC50 [5] was 7.04 and the pIC50 [6] was 7.10. The pIC50 [7] was 7.10.

`CC[C@H]1CN2CCc3cc(OC)c(OC)cc3[C@@H]2C[C@@H]1C[C@@H]1c2cc(OC)c(OC)cc2CCN1C(=S)SCc1ccccc1` gave a pIC50 [2] of 5.60, a pIC50 [3] of 5.56 and a pIC50 [4] of 5.72. The pIC50 [5] was 5.69, the pIC50 [6] was 5.68 and the pIC50 [8] was 5.88. The pIC50 [7] was 5.70.

`CCCCCCSC(=S)N1CCc2cc(OC)c(OC)cc2[C@H]1C[C@H]1C[C@H]2c3cc(OC)c(OC)cc3CCN2C[C@@H]1CC` gave a pIC50 [1] of 5.44, a pIC50 [2] of 5.22 and a pIC50 [3] of 5.44. It also gave a pIC50 [4] of 5.79, a pIC50 [5] of 5.49 and a pIC50 [6] of 5.50. For the same compound, the pIC50 [8] was 5.80, the pIC50 [9] was 5.52 and the pIC50 [7] was 5.64.

For `CC[C@H]1CN2CCc3cc(OC)c(OC)cc3[C@@H]2C[C@@H]1C[C@@H]1c2cc(OC)c(OC)cc2CCN1C(=S)SCCCCC(=O)OC`, the pIC50 [1] was 5.32, the pIC50 [2] was 5.08 and the pIC50 [3] was 5.49. For the same compound, the pIC50 [4] was 5.64, the pIC50 [5] was 5.31 and the pIC50 [6] was 5.50. It also gave a pIC50 [8] of 5.75, a pIC50 [9] of 5.36 and a pIC50 [7] of 5.65.

With `CC[C@H]1CN2CCc3cc(OC)c(OC)cc3[C@@H]2C[C@@H]1C[C@@H]1c2cc(OC)c(OC)cc2CCN1C(=S)SCCC(N)=O` the pIC50 [1] was 5.04, the pIC50 [2] was < 5.00 and the pIC50 [3] was < 5.00. The pIC50 [4] was 5.32, the pIC50 [5] was 5.18 and the pIC50 [6] was < 5.00. For the same compound, the pIC50 [8] was 5.47, the pIC50 [9] was 5.28 and the pIC50 [7] was < 5.00.

Compound `CC[C@H]1CN2CCc3cc(OC)c(OC)cc3[C@@H]2C[C@@H]1C[C@@H]1c2cc(OC)c(OC)cc2CCN1C(=S)SCC(=O)Nc1ccc(Br)cc1` has a pIC50 [1] of 5.28, a pIC50 [2] of 5.41 and a pIC50 [3] of 5.25. For the same compound, the pIC50 [4] was 5.66, the pIC50 [5] was 5.56 and the pIC50 [6] was 5.55. It also gave a pIC50 [8] of 5.77, a pIC50 [9] of 5.82 and a pIC50 [7] of 5.80.

`CC[C@H]1CN2CCc3cc(OC)c(OC)cc3[C@@H]2C[C@@H]1C[C@@H]1c2cc(OC)c(OC)cc2CCN1C(=S)SCC(=O)c1ccc(Cl)cc1` gave a pIC50 [1] of 5.24, a pIC50 [2] of 5.44 and a pIC50 [3] of 5.50. It also gave a pIC50 [4] of 5.64, a pIC50 [5] of 5.57 and a pIC50 [6] of 5.50. The pIC50 [8] was 5.71, the pIC50 [9] was 5.57 and the pIC50 [7] was 5.61.

Work on `CCOC(=O)c1ccc(NC(=O)CSC(=S)N2CCc3cc(OC)c(OC)cc3[C@H]2C[C@H]2C[C@H]3c4cc(OC)c(OC)cc4CCN3C[C@@H]2CC)cc1` yielded a pIC50 [1] of 5.33, a pIC50 [2] of 5.36 and a pIC50 [3] of 5.29. It also gave a pIC50 [4] of 5.57, a pIC50 [5] of 5.57 and a pIC50 [6] of 5.54. It also gave a pIC50 [8] of 5.78, a pIC50 [9] of 5.72 and a pIC50 [7] of 5.61.

Compound `CC[C@H]1CN2CCc3cc(OC)c(OC)cc3[C@@H]2C[C@@H]1C[C@@H]1c2cc(OC)c(OC)cc2CCN1C(=S)SCCN1C(=O)c2ccccc2C1=O` has a pIC50 [1] of 5.49, a pIC50 [2] of 5.49 and a pIC50 [3] of 5.42. The pIC50 [4] was 5.55, the pIC50 [5] was 5.56 and the pIC50 [6] was 5.45. The pIC50 [8] was 5.64, the pIC50 [9] was 5.62 and the pIC50 [7] was 5.52.

`CC[C@H]1CN2CCc3cc(OC)c(OC)cc3[C@@H]2C[C@@H]1C[C@H]1NCCc2cc(OC)c(OC)cc21` [EMETINE] was tested, and the pIC50 [1] was 7.43, the pIC50 [4] was 7.57 and the pIC50 [8] was 7.43.
